The results in this text go back to ChEMBL document CHEMBL4007453, “Identification of Non-Nucleoside Inhibitors of the Respiratory Syncytial Virus Polymerase Complex” (J Med Chem, 2017).

pEC50: −log10 of the molar value. ≈ marks a conversion by molar mass, not a printed value. Where “and” joins values, the source holds several entries; their conditions need not be identical. Identical values can stand only once. Some results are limits rather than exact numbers.

The nature of data set [1]: Retention time of the compound at 80 uM by LC-MS analysis.
In data set [2] the test system is Liver. The data set is described as follows: Stability in mouse liver microsomes at 1 uM in absence of NADPH after 2 hrs by LC-MS analysis. It is filed as ADME, microsome. In outline:
(§1)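 Test article at 1 µM final was incubated in triplicate at 37°C with shaking (150 rpm) with mouse or human liver S9 or microsomes (0.5 mg total protein), with Phase I oxidation and Phase II glucuronidation cofactors. Cofactor-free and microsome-free controls were run, sampled only at 0 and 120 min. Other sampling was at 0, 15, 30, 60 and 120 min into organic internal standard solution.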

Data set [3] concerns Liver. As to the kind of experiment: Drug metabolism in mouse liver microsomes assessed as metabolite M1 formation at 80 uM after 2 hrs by LC-MS analysis. It is filed as ADME, microsome. The method in brief:
(§2)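 Metabolite identification used 80 µM test article incubated in triplicate with mouse liver microsomes (0.5 mg total protein) plus Phase I oxidation and Phase II glucuronidation cofactors, at 37°C with shaking at 150 rpm. Aliquots were taken at 0, 15, 30, 60 and 120 min and mixed with organic internal standard solution.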

The subject of data set [4] is Liver. As to the kind of experiment: Drug metabolism in mouse liver microsomes assessed as metabolite M2 formation at 80 uM after 2 hrs by LC-MS analysis. Format: ADME, microsome. The method in brief: as §2
In general terms: Microsomes from liver hold many membrane-bound enzymes, among them those of drug oxidation.

In data set [5] the test system is Liver. The data set is described as follows: Drug metabolism in mouse liver microsomes assessed as metabolite M3 formation at 80 uM after 2 hrs by LC-MS analysis. It is filed as ADME, microsome. In outline: as §2
The subject of data set [6] is Liver. As to the kind of experiment: Drug metabolism in mouse liver microsomes assessed as metabolite M4 formation at 80 uM after 2 hrs by LC-MS analysis. Format: ADME, microsome. The method in brief:
as §2

In data set [7] the test system is Liver. As to the kind of experiment: Half life in mouse liver S9 fraction at 1 uM by LC-MS analysis. Format: ADME, tissue-based. Particulars: s9, 1 µM. The method in brief:
as §1

Data set [8] has as its system Liver. As to the kind of experiment: Half life in human liver microsomes at 1 uM by LC-MS analysis. Format: ADME, microsome. The method in brief: as §1
The subject of data set [9] is Liver. As to the kind of experiment: Half life in mouse liver microsomes at 1 uM in presence of NADPH by LC-MS analysis. It is filed as ADME, microsome. The method in brief:
as §1

The test system of the next data set is BEAS-2B. As to the kind of experiment: Cytotoxicity against human BEAS2B cells after 48 hrs by PrestoBlue staining based fluorescence assay. It is filed as cell-based. The method in brief:
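Uninfected BEAS-2B cells were exposed to compound for 48 h at 37°C. PrestoBlue was added and incubated 90 min at 37°C, then fluorescence was read (ex 560 nm, em 590 nm). Cytotoxic was defined as metabolic activity <70% of vehicle control. Highest concentration assessed for cytotoxicity was 90 µM, and CC50 came from four-parameter variable slope regression.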

Data set [10] can be described thus: Selectivity index, ratio of CC50 for human BEAS2B cells to EC50 for inhibition of recombinant mkate-tagged-Respiratory syncytial virus-A2-L19F RNA-dependent RNA polymerase complex D489E mutant in human BEAS2B cells infected with Respiratory syncytial virus-A2-L19F. It is filed as toxicity, cell-based. Conditions: read-out: Ratio CC50/EC50. In outline:
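SI is CC50/EC50 in BEAS-2B cells. EC50 came from reporter RSV dose-response, 3-fold dilutions, top 10 µM. […] Both values from four-parameter variable-slope regression.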

Data set [11] can be described thus: Aqueous solubility of the compound in phosphate buffered saline at pH 7.4 after 90 mins by laser nephelometric method. Format: physicochemical. In outline: (§3)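 Stocks of 30 mg/mL in DMSO were serially diluted in DMSO, then into buffer to final 300 down to 1.5 µg/mL at 1% final DMSO. Diluent was PBS for pH 7.4 and citrate buffer for pH 3 and 5. Plates stood 90 min at ambient temperature. Forward-scatter laser nephelometry gave the concentration at which precipitation began.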

A short description of data set [12]: Aqueous solubility of the compound in citrate buffer at pH 5 after 90 mins by laser nephelometric method. It is filed as physicochemical. The method in brief: as §3
Data set [13] in a line: Aqueous solubility of the compound in citrate buffer at pH 3 after 90 mins by laser nephelometric method. It is filed as physicochemical. The method in brief:
as §3

The nature of data set [14]: Inhibition of recombinant Respiratory syncytial virus-A2-L19F RNA-dependent RNA polymerase complex D489E mutant transfected with firefly luciferase gene at SMASh domain in human BEAS2B cells infected with Respiratory syncytial virus-A2-L19F assessed as reduction in viral replication measured after […] by bioluminescence assay. It is filed as cell-based. The method in brief:
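BEAS-2B cells (1.5×10^4/well) received 3-fold serial compound dilutions prepared in three repeats (top concentration 10 µM) and were infected with firefly-luciferase/SMASh reporter RSV-A2-L19F D489E (MOI 0.1). Luminescence was converted to % inhibition against four-replicate positive and negative controls per plate. EC50 came from four-parameter variable-slope regression.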

The subject of data set [15] is Liver. As to the kind of experiment: Drug metabolism in mouse liver microsomes assessed as 5-(3-Methylfuran-2-carbonyl)-5,6,7,8-tetrahydro-4H-pyrazolo-[1,5-a][1,4]diazepine-2-carboxylic Acid formation at 1 uM by LC-MS analysis. Format: ADME, microsome.
For data set [16], the system named is Liver. The data set is described as follows: Half life in mouse liver microsomes at 1 uM in absence of NADPH by LC-MS analysis. It is filed as ADME, microsome. The method in brief:
as §1

For data set [17], the system named is Respiratory syncytial virus. The data set is described as follows: Inhibition of recombinant mkate-tagged-Respiratory syncytial virus-A2-L19F RNA-dependent RNA polymerase complex D489E mutant in human BEAS2B cells infected with Respiratory syncytial virus-A2-L19F assessed as reduction in RSV-N mRNA level measured after 20 hrs by RT-qPCR analysis. Format: cell-based. The method in brief: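 Cells infected with mKate recRSV-A2-L19F (MOI 3 particles/cell) and exposed to compound at 0.1–10 µM, or DMSO, at 37°C for 20 h. RT-qPCR of RSV N mRNA, with melt-curve check. ΔΔCT calculated against GAPDH and normalised to DMSO controls. Three independent experiments, each in duplicate; mean ± SD.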
Background: Real-time PCR tracks product formation cycle by cycle.

The test system of data set [18] is Vesicular stomatitis virus. The data set is described as follows: Antiviral activity against Vesicular stomatitis virus assessed as reduction in viral replication measured after […] by bioluminescence assay. It is filed as functional.
Data set [19] is described as follows: Antiviral activity against influenza A virus (A/WSN/1933(H1N1)) infected in MDCK cells assessed as reduction in viral replication measured after […] by bioluminescence assay. Format: functional, cell-based.
Data set [20] is described as follows: Inhibition of recombinant mkate-tagged-Respiratory syncytial virus-A2-L19F RNA-dependent RNA polymerase D489E mutant in human BEAS2B cells infected with Respiratory syncytial virus-A2-L19F assessed as reduction in progeny release measured after 48 hrs postinfection by fluorescence assay based progeny virus yield-based dose-response assay. It is filed as cell-based. Particulars: BEAS-2B. In outline: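 Cells in 12-well format infected with mKate-expressing recRSV-A2-L19F (MOI 0.05 particles/cell) in the presence of serial compound dilutions at 37°C. Cell-associated progeny harvested 48 h post-infection and released by one freeze/thaw cycle. Titres determined by TCID50 titration. Two repeats; EC50 derived by regression.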

For data set [21], the system named is Respiratory syncytial virus. The data set is described as follows: Inhibition of Respiratory syncytial virus-A2-L19F RNA-dependent RNA polymerase complex D489E mutant in human BEAS2B cells infected with Respiratory syncytial virus-A2-L19F by firefly luciferase reporter-based RSV minigenome assay. Format: cell-based. In general terms: Reporter assays use an easily measured gene product as a stand-in for the process of interest.

The subject of data set [22] is Liver. The data set is described as follows: Half life in mouse liver microsomes at 1 uM by LC-MS analysis. It is filed as ADME, microsome. The method in brief:
as §1

Data set [23] deals with Liver. The data set is described as follows: Drug level in mouse liver microsomes treated with at 1 uM GRP-74915 by LC-MS analysis. Format: ADME, microsome.
In data set [24] the test system is Plasma. As to the kind of experiment: Half life in mouse plasma at 1 uM by LC-MS analysis. Format: ADME, cell-free.
Data set [25] has as its system Plasma. The data set is described as follows: Half life in human plasma at 1 uM by LC-MS analysis. Format: ADME, cell-free.
For data set [26], the system named is Liver. As to the kind of experiment: Half life in human liver S9 fraction at 1 uM by LC-MS analysis. It is filed as ADME, tissue-based. Conditions: s9, 1 µM. In outline:
as §1

Setting [27] is: human respiratory syncytial virus, A2-L19F, BEAS-2B, 40 min.

For orientation: CC50 means the concentration at which the toxic effect on the cells reaches its halfway point. The low end stands for harm at low concentration, the high end for better tolerance by the cells. One may read the solubility (kinetic) as the concentration staying in solution when a stock, usually in DMSO, is diluted into the medium. Usually pEC50 stands for the EC50 on a negative log10 scale, so that one unit is a factor of ten. As for `Cc1ccoc1C(=O)N1CCCn2nc(C(=O)Cc3ccccc3)cc2C1`, the Retention time in data set [1] is 12.9 min. Also, the Stability entry in the data set on Liver [2] is reported as “Stable”. In addition, the Drug metabolism result in the data set with Liver [3], in the data set on Liver [4], with Liver [5] and in the data set on Liver [6] was “Metabolite_Detected” throughout. The t1/2 is 20 min in the data set on Liver [7], 0.7 h in the data set on Liver [8] and 20 min with Liver [9]. This compound also displayed a CC50 in the data set on BEAS-2B of 5.5 µM. Besides, the selectivity ratio in [10] is 79. For the same compound, the kinetic solubility at 1.5 h in data set [11] is 18 µg/mL (≈ 49.5 µM); in data set [12], 18 µg/mL (≈ 49.5 µM); in data set [13], less than 15 µg/mL. Also, in [14] (setting [27]), the pEC50 is 7.15.

Regarding `Cc1ccoc1C(=O)N1CCCn2nc(C(=O)Nc3ccccc3)cc2C1`, the t1/2 in the data set on Liver [7] amounted to 15 min; in the data set with Liver [8], 4.7 h; with Liver [9], 15 min; in the data set with Liver [16] it was 15 min. The Drug metabolism result with Liver [15] was “Metabolite_Detected”. The inhibition result in data set [17] and in [21] was “Dose-dependent effect” in each case. In the data set with BEAS-2B, the CC50 was 8.3 µM. Besides, the selectivity ratio in [10] came to 40. Further, the values for the solubility (kinetic) at 1.5 h in data set [11], in data set [12] and in [13] were 63 µg/mL (≈ 173 µM), 75 µg/mL (≈ 206 µM) and 74 µg/mL (≈ 203 µM), respectively. Besides, the pEC50 is 6.68 to 6.70 and 6.08 in data set [14]; less than 4.70 in data set [18]; less than 4.70 in data set [19]; 6.27 in [20].

In the case of `Cc1ccoc1C(=O)N1CCCn2nc(C(=O)Nc3ccc(F)cc3Cl)cc2C1`, the results for the t1/2 with Liver [22] and with Liver [8] were 4 min and 3.6 h, respectively. Also, half-maximal cytotoxicity in the data set on BEAS-2B (CC50) was put at 30 µM. Besides, the selectivity ratio in [10] is 500. Moreover, in data set [14] (setting [27]), the pEC50 was 7.22.

Consider `Cc1ccoc1C(=O)N1CCCn2nc(C(=O)O)cc2C1`, for which the Drug metabolism entry in the data set with Liver [23] was “Metabolite_Detected”.

On to `Cc1ccoc1C(=O)N1CCCn2nc(C(=O)Nc3ccccc3F)cc2C1`, for which the t1/2 in the data set on Liver [7] is 11 min; with Plasma [24], 2.4 h; in the data set with Liver [8], 5.3 h; in the data set on Plasma [25] it was more than 24 h; with Liver [26] it was 7 h. It took 1.1 µM to reach half-maximal cytotoxicity with BEAS-2B (CC50). Further, the selectivity ratio in [10] worked out at 22. The solubility (kinetic) at 1.5 h in data set [11] is 30 µg/mL (≈ 78.5 µM); in data set [12], 51 µg/mL (≈ 133 µM); in [13], 75 µg/mL (≈ 196 µM). Moreover, the pEC50 in data set [14] (setting [27]) was 7.30.
